Data published in ChEMBL document CHEMBL1124841, “Chalcones: a new class of antimitotic agents” (1990).

Legend:
HeLa [1] = test: In vitro antimitotic activity against HeLa cells after 6 hours exposure; format: functional, Homo sapiens
Summary of the method: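 Asynchronous HeLa cells were exposed to compound continuously for 6 h. Mitotic index (cells in mitosis/cells counted) was scored on about 300 cells counted across three fields. The equivalent dose (ED) is the concentration giving the same mitotic index as the colchicine standard at 0.05 µg/mL.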

HeLa [2] = test: In vitro antimitotic activity against HeLa cells after 1 hr exposure to the compound; format: functional, Homo sapiens
Summary of the method: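 HeLa cells exposed to compound for 1 h, washed in fresh medium, then kept 18 h in compound-free medium. Mitotic index (cells in mitosis/cells counted) scored as in the 6-h test. The reported equivalent dose (ED) is the concentration giving the same mitotic index as vinblastine at 0.06 µg/mL.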

L1210 [3] = test: The ratio of survival time for treated divided by survival time of control x 100 at a dose of 25 mg/kg in L1210 leukemia cells; format: functional, Mus musculus
Summary of the method: (§1)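 Mice inoculated ip on day 0 with 1 × 10^5 L1210 leukemia or B16 melanoma cells. Compounds given ip once daily on days 1-9, suspended or dissolved in 5% PVP. Survival time recorded and averaged per group. Value is mean survival of treated over control × 100.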

L1210 [4] = test: The ratio of survival time for treated divided by survival time of control x 100 at a dose of 50 mg/kg in L1210 leukemia cells; format: functional, Mus musculus; summary of the method: as §1
B16 [5] = test: The ratio of survival time for treated divided by survival time of control x 100 at a dose of 100 mg/kg in B16 melanoma cells; format: functional, Mus musculus; summary of the method: as §1
B16 [6] = test: The ratio of survival time for treated divided by survival time of control x 100 at a dose of 25 mg/kg in B16 melanoma cells; format: functional, Mus musculus; summary of the method: as §1
B16 [7] = test: The ratio of survival time for treated divided by survival time of control x 100 at a dose of […] in B16 melanoma cells; format: functional, Mus musculus
L1210 [8] = test: The ratio of survival time for treated divided by survival time of control x 100 at a dose of […] in L1210 leukemia cells; format: functional, Mus musculus
L1210 [9] = test: The ratio of survival time for treated divided by survival time of control x 100 at a dose of 6.25 mg/kg in L1210 leukemia cells; format: functional, Mus musculus; summary of the method: as §1
B16 [10] = test: The ratio of survival time for treated divided by survival time of control x 100 at a dose of 0.2 mg/kg in B16 melanoma cells; format: functional, Mus musculus; summary of the method: as §1
L1210 [11] = test: The ratio of survival time for treated divided by survival time of control x 100 at a dose of 0.2 mg/kg in L1210 leukemia cells; format: functional, Mus musculus; summary of the method: as §1

Row | Compound | ED (HeLa [1]) [µg/mL] | other results
1 | COc1ccc(OC)c(C(=O)/C=C/c2ccc(N(C)C)cc2)c1 | 0.0075 | ED (HeLa [2]): 1.5 µg/mL
2 | COc1ccc(C(=O)/C=C/c2ccc(N(C)C)cc2)cc1OC | 3.1 | 
3 | COc1cc(C(=O)/C=C/c2ccc(N(C)C)cc2)cc(OC)c1OC | 0.015 | ED (HeLa [2]): 12.5 µg/mL
4 | COc1ccc(C(=O)/C=C/c2cccs2)c(OC)c1OC | 3.1 | 
5 | COc1cc(C(=O)/C=C/c2ccco2)cc(OC)c1OC | 5 | 
6 | COc1cc(C(=O)/C=C/c2ccc(N)cc2)cc(OC)c1OC | 0.15 | 
7 | COc1ccc(C(=O)/C(Br)=C/c2ccc(N(C)C)cc2)c(OC)c1OC | 0.15 | ED (HeLa [2]): 6.25 µg/mL; T/C (L1210 [3]): 145%; T/C (L1210 [4]): 140%; T/C (B16 [5]): 192%
8 | COc1cc(C(=O)/C=C/c2ccc(C#N)cc2)cc(OC)c1OC | 3.1 | 
9 | COc1ccc(C(=O)/C=C/c2ccc(N(C)C)cc2C)c(OC)c1OC | 3.1 | 
10 | COc1ccc(OC)c(C(=O)/C(Br)=C/c2ccc(N(C)C)cc2)c1 | 0.0075 | 
11 | CC(=O)Nc1ccc(/C=C/C(=O)c2ccc(C(N)=O)cc2)cc1 | 3.1 | 
12 | CCN(CC)c1ccc(/C=C(\C)C(=O)c2cc(OC)c(OC)c(OC)c2)cc1 | 0.0075 | 
13 | COc1ccc(OC)c(C(=O)/C(Cl)=C/c2ccc(N(C)C)cc2)c1 | 0.015 | 
14 | COc1cc(C(=O)/C=C/c2ccccc2)cc(OC)c1OC | 0.15 | 
15 | CC(=O)Nc1ccc(/C=C/C(=O)c2ccc(C#N)cc2)cc1 | 25 | 
16 | CO/N=C(\C=C\c1ccc(N(C)C)cc1)c1cc(OC)c(OC)c(OC)c1 | 0.3 | 
17 | COc1cc(C(=O)/C(Br)=C/c2ccc(N(C)C)cc2)cc(OC)c1OC | 0.0038 | ED (HeLa [2]): 1.5 µg/mL
18 | COc1cc(C(=O)/C=C/c2ccc(SC)cc2)cc(OC)c1OC | 0.3 | 
19 | COc1ccccc1C(=O)/C=C/c1ccc(N(C)C)cc1 | 0.15 | ED (HeLa [2]): 6.25 µg/mL
20 | COc1cc(C(=O)/C=C/c2ccc(C(C)(C)C)cc2)cc(OC)c1OC | 2.5 | 
21 | CCN(CC)c1ccc(/C=C/C(=O)c2cc(OC)c(OC)c(OC)c2)cc1 | 0.0075 | 
22 | COc1cc(C(=O)/C=C/c2ccncc2)cc(OC)c1OC | 25 | 
23 | COc1cc(C(=O)/C=C(\C)c2ccccc2)cc(OC)c1OC | 3.1 | 
24 | COc1cc(C(=O)/C=C(\C)c2ccc(N)cc2)cc(OC)c1OC | 0.3 | 
25 | COc1ccc(OC)c(C(=O)/C=C/c2ccc(NC(C)=O)cc2)c1 | 6.25 | 

Row | Compound | ED (HeLa [1]) [µg/mL] | other results
26 | COC(=O)Nc1ccc(/C=C/C(=O)c2cc(OC)c(OC)c(OC)c2)cc1 | 3.1 | 
27 | CC(=O)Nc1ccc(/C=C/C(=O)c2cccc(Cl)c2)cc1 | >100 | 
28 | COc1ccc(C(=O)/C=C/c2ccc(NC(C)=O)cc2)c(OC)c1OC | 3.1 | 
29 | COc1cc(OC)c(C(=O)/C=C/c2ccc(NC(C)=O)cc2)c(OC)c1 | 3.1 | 
30 | CCN(CC)c1ccc(/C=C(\C)C(=O)c2ccc(OC)c(OC)c2OC)cc1 | 25 | 
31 | CCN(CC)c1ccc(/C=C/C(=O)c2ccc(OC)c(OC)c2OC)cc1 | 0.15 | 
32 | CCCCOc1ccc(/C=C/C(=O)c2cc(OC)c(OC)c(OC)c2)cc1 | >25 | 
33 | COc1cc(C(=O)/C=C/c2cccs2)cc(OC)c1OC | 3.1 | 
34 | COc1cc(C(=O)/C=C/c2ccc([S+](C)[O-])cc2)cc(OC)c1OC (stereo not given) | >100 | 
35 | COc1cc(C(=O)/C=C/c2ccc(N3CCOCC3)cc2)cc(OC)c1OC | 6.25 | 
36 | COc1cc(C(=O)/C=C/c2ccc(NC(C)=O)cc2)cc(OC)c1OC | 3.1 | 
37 | COc1ccc(C(=O)/C(C)=C/c2ccccc2)c(OC)c1OC |  | ED (HeLa [2]): 6.25 µg/mL
38 | CCOc1ccc(/C=C/C(=O)c2cc(OC)c(OC)c(OC)c2)cc1 | 0.15 | 
39 | COc1cc(C(=O)/C=C/c2ccccc2C(F)(F)F)cc(OC)c1OC | 100 | 
40 | COc1cc(C(=O)/C(C)=C/c2ccc(N(C)C)cc2)cc(OC)c1OC | 0.019 | ED (HeLa [2]): 0.3 µg/mL
41 | CC(=O)Nc1ccc(/C=C/C(=O)c2ccc(C(C)(C)C)cc2)cc1 | 0.25 | 
42 | COc1cc(C(=O)/C=C(\C)c2ccc(N(C)C)cc2)cc(OC)c1OC | >100 | 
43 | COc1cc(C(=O)/C=C/c2ccc(N(C)C)cc2C)cc(OC)c1OC | 0.0075 | 
44 | COc1cc(C(=O)/C=C/c2ccc([N+](=O)[O-])cc2)cc(OC)c1OC | 25 | 
45 | CC/C(=C\c1ccc(N(C)C)cc1)C(=O)c1ccc(OC)c(OC)c1OC | 0.15 | 
46 | COc1cc(C(=O)/C=C/c2cccc(NC(C)=O)c2)cc(OC)c1OC | >100 | 
47 | COc1cc(C(=O)/C=C/c2cccc(N(C)C)c2)cc(OC)c1OC | >100 | 
48 | COc1ccc(C(=O)/C(Cl)=C/c2ccc(N(C)C)cc2)c(OC)c1OC | 0.015 | 
49 | CCN(CC)c1ccc(/C=C(\C)C(=O)c2cc(OC)ccc2OC)cc1 | 0.15 | 
50 | COc1cc(C(=O)/C=C/C=C/c2ccc(N(C)C)cc2)cc(OC)c1OC | 3.1 | 

Row | Compound | ED (HeLa [1]) [µg/mL] | other results
51 | COc1ccc(C(=O)/C=C/c2ccc(NC(C)=O)cc2)cc1 | 3.1 | 
52 | CCc1cccc(C(=O)/C=C/c2ccc(NC(C)=O)cc2)c1 | >100 | 
53 | CCCCNc1ccc(/C=C/C(=O)c2cc(OC)c(OC)c(OC)c2)cc1 | 6.25 | 
54 | COc1ccc(C(=O)/C(C)=C/c2ccc(N(C)C)cc2)c(OC)c1OC | 1.5 | T/C (B16 [6]): 190%; T/C (L1210 [3]): 121%; T/C (L1210 [4]): 138%
55 | CC(=O)Nc1ccc(/C=C/C(=O)c2cccc(C(F)(F)F)c2)cc1 | 25 | 
56 | COc1cc(C(=O)/C=C/c2cccc(N)c2)cc(OC)c1OC | 0.15 | 
57 | COc1cc(C(=O)/C=C/c2cccc([N+](=O)[O-])c2)cc(OC)c1OC | >100 | 
58 | COc1cc(C(O)/C=C/c2ccc(N(C)C)cc2)cc(OC)c1OC (stereo not given) | 3.1 | 
59 | COc1cc(C(=O)CCc2ccc(N(C)C)cc2)cc(OC)c1OC | 3.1 | 
60 | COc1cc(C(=O)/C=C/c2ccc(N(C)C)cc2)cc(OC)c1O | 3.1 | 
61 | COc1ccc(C(=O)/C=C/c2ccc(N(C)C)cc2)c(OC)c1OC | 0.015 | 
62 | COc1ccc(C(=O)/C=C/c2ccc(N(C)C)cc2)c(OC)c1 | 6.25 | 
63 | COc1cc(/C=C/C(=O)c2ccccc2)cc(OC)c1OC | >25 | 
64 | COc1cc(C(=O)/C=C/c2ccc(Br)cc2)cc(OC)c1OC | 0.015 | 
65 | COc1cc(C(=O)/C(Cl)=C/c2ccc(N(C)C)cc2)cc(OC)c1OC | 3.1 | 
66 | COc1cc(C(=O)/C=C/c2ccc(F)cc2)cc(OC)c1OC | >25 | 
67 | COc1cc(C(=O)/C=C/c2ccc(OC(C)C)cc2)cc(OC)c1OC | >25 | 
68 | COc1cc(/C=C/C(=O)c2ccc(N(C)C)cc2)cc(OC)c1OC | 0.15 | 
69 | COc1cc(C(=O)C#Cc2ccccc2)cc(OC)c1OC | >6.25 | 
70 | COc1cc(C(=O)/C=C/c2ccc(C(F)(F)F)cc2)cc(OC)c1OC | 6.25 | 
71 | COc1ccc(OC)c(C(=O)/C(C)=C/c2ccc(N(C)C)cc2)c1 | 0.0038 | T/C (B16 [7]): 146%; T/C (L1210 [8]): 137%; ED (HeLa [2]): 0.06 µg/mL; T/C (L1210 [9]): 126%; T/C (B16 [6]): 183%; T/C (L1210 [3]): 146%; T/C (L1210 [4]): 154%
72 | O=C(/C=C/c1ccccc1)c1ccccc1 [CHALCONE] | 3.1 | 
73 | COc1cc2c(c(OC)c1OC)-c1ccc(OC)c(=O)cc1[C@@H](NC(C)=O)CC2 [COLCHICINE] | 0.05 | 
74 | CC[C@]1(O)C[C@@H]2CN(CCc3c([nH]c4ccccc34)[C@@](C(=O)OC)(c3cc4c(cc3OC)N(C)[C@H]3[C@@](O)(C(=O)OC)[C@H](OC(C)=O)[C@]5(CC)C=CCN6CC[C@]43[C@@H]65)C2)C1 [VINBLASTINE] | 0.0015 | T/C (B16 [10]): 180%; T/C (L1210 [11]): 140%
